Measurements published in PMC3564407 (The Febs Journal, 2012).
Square brackets hold non-standard residues; d marks the D form. Ends that are not written are not given here. Peptide text beside a SMILES is read from it. pGlu = O=C1CC[C@@H](C(=O)O)N1

How the values were obtained:
[1] = target: T1, Drosophila melanogaster AnCE (Drosophila melanogaster, UniProt Q10714); assay: Inhibition of Ang I to Ang II conversion by AnCE; assay type: biochemical; conditions: pH 7.5, read-out: % inhibition of the conversion of Ang I to Ang II
T1 sequence (Q10714 18-615): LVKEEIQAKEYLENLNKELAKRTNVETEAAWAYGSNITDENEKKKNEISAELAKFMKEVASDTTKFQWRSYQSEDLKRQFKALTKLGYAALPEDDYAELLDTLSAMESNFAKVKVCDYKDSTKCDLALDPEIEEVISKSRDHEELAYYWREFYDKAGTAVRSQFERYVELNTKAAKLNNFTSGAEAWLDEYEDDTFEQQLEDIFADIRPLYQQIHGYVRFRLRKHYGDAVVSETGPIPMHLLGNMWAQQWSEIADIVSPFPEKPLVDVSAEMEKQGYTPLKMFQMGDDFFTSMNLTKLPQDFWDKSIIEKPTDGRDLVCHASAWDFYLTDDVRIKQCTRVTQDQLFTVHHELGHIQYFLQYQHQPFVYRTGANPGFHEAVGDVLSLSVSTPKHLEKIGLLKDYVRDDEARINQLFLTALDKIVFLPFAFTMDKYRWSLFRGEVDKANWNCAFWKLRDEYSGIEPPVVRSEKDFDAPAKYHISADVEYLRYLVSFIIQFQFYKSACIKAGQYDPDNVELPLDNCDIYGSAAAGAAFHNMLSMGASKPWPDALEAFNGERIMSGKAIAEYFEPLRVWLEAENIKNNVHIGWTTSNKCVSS
Method in brief: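 Recombinant D. melanogaster AnCE expressed in P. pastoris and purified by hydrophobic interaction and size-exclusion chromatography; diluted to 250 ng·μL−1 in reaction buffer containing 0.1 mg·mL−1 BSA. Reaction buffer is 0.1 m Hepes pH 7.5, 10 μm ZnSO4, 0.15 m NaCl, with Ang I (100 μm final) as substrate. Ang I consumption was quantified by HPLC-UV at 214 nm without and with 100 μm (initial) Ang II.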

[2] = target: T1, Drosophila melanogaster AnCE; assay: Inhibition of AnCE with Abz-YRK; assay type: biochemical
[3] = target: T1, Drosophila melanogaster AnCE; conditions: ref [17]; cited from earlier work
ACE N- and C-domains = conditions: mice; ref [7],[8]; cited from earlier work
ACE N-domain = conditions: ref [9],[10]; cited from earlier work

Q: Which inhibition at 100 µM [1] does the source give for CC[C@H](C)[C@H](NC(=O)[C@H](Cc1ccc(O)cc1)NC(=O)[C@@H](NC(=O)[C@H](CCCNC(=N)N)NC(=O)[C@@H](N)CC(=O)O)C(C)C)C(=O)N[C@@H](Cc1c[nH]cn1)C(=O)N1CCC[C@H]1C(=O)N[C@@H](Cc1ccccc1)C(=O)O [Ang II, angiotensin II] here?
A: The inhibition at 100 µM was 73%.

Q: With CC[C@H](C)[C@H](NC(=O)[C@H](CCCCN)NC(=O)[C@@H]1CCCN1C(=O)[C@H](CCCNC(=N)N)NC(=O)[C@@H]1CCCN1C(=O)[C@@H]1CCCN1C(=O)[C@H](CC(C)C)NC(=O)CNC(=O)[C@@H]1CCC(=O)N1)C(=O)N1CCC[C@H]1C(=O)N1CCC[C@H]1C(=O)O [BPPb, bradykinin-potentiating peptide-b] ([pGlu]GLPPRPKIPP-OH) as the compound, how does the Ki [2] read?
A: The Ki was 107 µM.

Q: With DRVYIHPFHL [Ang I, angiotensin I] as the compound, how does the “cleavage by AnCE” value [3] read?
A: The value was “converts Ang I to Ang II”.

Q: And the “in vivo conversion to Ang II by ACE domain” value (ACE N- and C-domains)?
A: Its value is “the C-domain is primarily responsible”.

Q: For N-acetyl Ser–Asp–Lys–Pro, which “degradation by ACE domain” value (ACE N-domain) is on record?
A: The value was “the N-domain is solely responsible”.

Q: For RPPGFSPFR [BK, bradykinin], which “cleavage by AnCE” value [3] is on record?
A: Its value is “inactivates BK”.

Q: What about the “cleavage efficiency by ACE domains” value (ACE N- and C-domains) of the same compound?
A: Its value is “cleaved with similar efficiency by both domains”.
